We go through seven compounds from ChEMBL document CHEMBL4813935, “Cyclotides from Brazilian Palicourea sessilis and Their Effects on Human Lymphocytes” (J Nat Prod, 2021).

A short description of series [1]: Inhibition of anti-human CD3/CD28/mAbs-stimulated human T-lymphocutes proliferation after 72 hrs by CFSE staining based flow cytometric analysis. The class given is functional, tissue-based. The note with it: T-cell. Put shortly:
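PBMC from healthy donor venous blood, density-gradient isolated; 5 × 10^6 cells/mL labelled with CFSE (1:1000 of 5 mM stock), 10 min at 37 °C, washed. Stimulated with anti-CD3 (OKT3) and anti-CD28 (28.6), each 100 ng/mL, with peptide at 1–30 μM for 72 h at 37 °C, 5% CO2. Division read by flow cytometry, normalised to stimulated untreated cells (100%); four independent experiments.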

Series [2] in a line: Cytotoxicity against HUVEC assessed as reduction in cell viability measured after 48 hrs by MTT assay. The class given is cell-based. The settings on record: human. Put shortly:
(§1)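 Cells seeded at 5.0 × 10^3 per well; medium was refreshed the day after plating, then peptides were added at final 0.78–100 μM, with 0.1% (v/v) Triton X-100 as positive control. Incubation was 48 h, then MTT (5 mg/mL in PBS) for 3 h. Formazan was dissolved in DMSO and read at 600 nm. Triplicate experiments; CC50 from log(inhibitor) vs normalized response (variable slope) fit.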
For orientation: Tetrazolium assays rely on reduction of a dye to a coloured formazan, in cell work by metabolically active cells.

A short description of series [3]: Cytotoxicity against human HT-29 cells assessed as reduction in cell viability measured after 48 hrs by MTT assay. The class given is cell-based. Put shortly: as §1
Series [4] in a line: Hemolytic activity against human RBC assessed as concentration required to cause 50% hemolysis measured after 1 hr. The class given is cell-based, Erythrocyte. The note with it: red blood cells (erythrocytes), read-out: CC50. A digest of the protocol: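 Donor human red blood cells were washed in PBS and diluted to 0.25% (v/v). Peptides were serially diluted from water to eight concentrations, 0.187–24 μM. Incubation was 1 h at 37 °C; PBS served as negative control and 1% Triton-X as positive control. Supernatant absorbance was read at 415 nm. CC50 (50% lysis) from log(agonist) vs response (variable slope) fit; n = 3.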

In a further series the test system is T-cell line. Description: Immunosuppressive activity in anti-CD3/anti-CD28-stimulated human T-lymphocytes assessed as inhibition of cell proliferation after 72 hrs by CFSE staining based flow cytometric analysis. The class given is functional. A digest of the protocol: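 Donor PBMC were isolated on a density gradient and CFSE-stained for 10 min at 37 °C. Cells were stimulated with anti-CD3 (OKT3) and anti-CD28 mAbs, 100 ng/mL each, and exposed to peptides at 1–30 μM for 72 h at 37 °C, 5% CO2. Division was read by flow cytometry and normalized to stimulated untreated cells (100%). Four independent experiments, mean ± SD.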
On the technique in general: In flow cytometry, cells or beads pass a laser one at a time.

Positions of bridges follow the written chain, without caps; N, C: chain ends. Residues, ends and D or L forms follow the SMILES beside them. A value given as a limit tells only on which side of the number the result lay.

`CC(C)C[C@@H]1NC(=O)CNC(=O)[C@H](CC(N)=O)NC(=O)[C@H](CCCNC(=N)N)NC(=O)[C@H]([C@@H](C)O)NC(=O)[C@@H]2CSSC[C@@H]3NC(=O)[C@H]([C@@H](C)O)NC(=O)CNC(=O)CNC(=O)[C@H](C(C)C)NC(=O)[C@@H]4CSSC[C@H](NC(=O)[C@H]([C@@H](C)O)NC(=O)[C@H](CSSC[C@H](NC(=O)[C@H](C(C)C)NC(=O)[C@@H]5CCCN5C1=O)C(=O)NCC(=O)N[C@@H](CCC(=O)O)C(=O)N[C@@H]([C@@H](C)O)C(=O)N4)NC(=O)CNC(=O)[C@@H]1CCCN1C(=O)[C@H]([C@@H](C)O)NC(=O)[C@H](CC(N)=O)NC3=O)C(=O)N[C@@H](CO)C(=O)N[C@@H](Cc1c[nH]c3ccccc13)C(=O)N1CCC[C@H]1C(=O)N[C@@H](C(C)C)C(=O)N2`: the IC50 – broadly, the concentration that inhibits the measured activity by half – in series [1] came to 1.9 µM. Moreover, the CC50 (as a rule, the concentration that lowers cell viability or growth by half) at 48 h is 5.1 µM in series [2] and over 10 µM in series [3].

As for `CC[C@H](C)[C@@H]1NC(=O)[C@@H]2CCCN2C(=O)[C@H](Cc2c[nH]c3ccccc23)NC(=O)[C@H](CO)NC(=O)[C@@H]2CSSC[C@@H]3NC(=O)[C@H]([C@@H](C)O)NC(=O)[C@H](CCC(=O)O)NC(=O)CNC(=O)[C@@H]4CSSC[C@H](NC(=O)CNC(=O)[C@@H]5CCCN5C(=O)[C@H]([C@@H](C)O)NC(=O)[C@H](CC(N)=O)NC(=O)[C@H](CSSC[C@H](NC1=O)C(=O)N[C@@H]([C@@H](C)O)C(=O)N[C@@H](CCCNC(=N)N)C(=O)N[C@@H](CC(N)=O)C(=O)NCC(=O)N[C@@H](CC(C)C)C(=O)N1CCC[C@H]1C(=O)N[C@@H](C(C)C)C(=O)N4)NC(=O)[C@H]([C@@H](C)O)NC(=O)CNC(=O)CNC(=O)[C@H](C(C)C)NC3=O)C(=O)N[C@@H](C(C)C)C(=O)N2`, the CC50 at 48 h was 7.5 µM in series [2] and over 10 µM in series [3]. The HC50 at 1 h in series [4] was found to be 14.6 µM. For the same compound, the IC50 with T-cell line amounted to 2.3 µM.

`CC[C@H](C)[C@@H]1NC(=O)[C@@H]2CCCN2C(=O)[C@H](Cc2c[nH]c3ccccc23)NC(=O)[C@H](C)NC(=O)[C@@H]2CSSC[C@@H]3NC(=O)[C@H]([C@@H](C)O)NC(=O)[C@H](CCC(=O)O)NC(=O)CNC(=O)[C@@H]4CSSC[C@H](NC(=O)CNC(=O)[C@@H]5CCCN5C(=O)[C@H]([C@@H](C)O)NC(=O)[C@H](CC(N)=O)NC(=O)[C@H](CSSC[C@H](NC1=O)C(=O)N[C@@H]([C@@H](C)O)C(=O)N[C@@H](CCCNC(=N)N)C(=O)N[C@@H](CC(N)=O)C(=O)NCC(=O)N[C@@H](CC(C)C)C(=O)N1CCC[C@H]1C(=O)N[C@@H](C(C)C)C(=O)N4)NC(=O)[C@H]([C@@H](C)O)NC(=O)CNC(=O)CNC(=O)[C@H](C(C)C)NC3=O)C(=O)N[C@@H](C(C)C)C(=O)N2`: the CC50 at 48 h was determined as 5.3 µM in series [2] and 6.1 µM in series [3]. In series [4], the HC50 at 1 h was found to be 33.5 µM. The IC50 in the series with T-cell line came out at 1.6 µM.

Regarding `CC(C)C[C@@H]1NC(=O)CNC(=O)[C@H](CC(N)=O)NC(=O)[C@H](CCCNC(=N)N)NC(=O)[C@H]([C@@H](C)O)NC(=O)[C@@H]2CSSC[C@@H]3NC(=O)[C@H]([C@@H](C)O)NC(=O)CNC(=O)CNC(=O)[C@H](C(C)C)NC(=O)[C@@H]4CSSC[C@H](NC(=O)[C@H](C(C)C)NC(=O)[C@H](CSSC[C@H](NC(=O)[C@H](C(C)C)NC(=O)[C@@H]5CCCN5C1=O)C(=O)NCC(=O)N[C@@H](CCC(=O)O)C(=O)N[C@@H]([C@@H](C)O)C(=O)N4)NC(=O)CNC(=O)[C@@H]1CCCN1C(=O)[C@H]([C@@H](C)O)NC(=O)[C@H](CC(N)=O)NC3=O)C(=O)N[C@@H](CO)C(=O)N[C@@H](Cc1c[nH]c3ccccc13)C(=O)N1CCC[C@H]1C(=O)N[C@@H](C(C)C)C(=O)N2`, the half-maximal cytotoxic concentration (CC50) at 48 h in series [2] is 5.2 µM; in series [3] it was 5.5 µM. Further, in series [4], the HC50 at 1 h was 39.5 µM. Moreover, the IC50 in the series on T-cell line was 4.5 µM.

On to `CC(C)C[C@@H]1NC(=O)CNC(=O)[C@H](CC(N)=O)NC(=O)[C@H](CCCNC(=N)N)NC(=O)[C@H]([C@@H](C)O)NC(=O)[C@@H]2CSSC[C@@H]3NC(=O)[C@H]([C@@H](C)O)NC(=O)CNC(=O)CNC(=O)[C@H](C(C)C)NC(=O)[C@@H]4CSSC[C@H](NC(=O)[C@H](CO)NC(=O)[C@H](CSSC[C@H](NC(=O)[C@H](C(C)C)NC(=O)[C@@H]5CCCN5C1=O)C(=O)NCC(=O)N[C@@H](CCC(=O)O)C(=O)N[C@@H]([C@@H](C)O)C(=O)N4)NC(=O)CNC(=O)[C@@H]1CCCN1C(=O)[C@H]([C@@H](C)O)NC(=O)[C@H](CC(N)=O)NC3=O)C(=O)N[C@@H](CO)C(=O)N[C@@H](Cc1c[nH]c3ccccc13)C(=O)N1CCC[C@H]1C(=O)N[C@@H](C(C)C)C(=O)N2`, for which the values for the CC50 at 48 h in series [2] and in series [3] were over 10 µM and 7.3 µM, respectively. The HC50 at 1 h in series [4] turned out to be 49.6 µM.

As for `CC(C)C[C@@H]1NC(=O)CNC(=O)[C@H](CC(N)=O)NC(=O)[C@H](CCCNC(=N)N)NC(=O)[C@H](CCCCN)NC(=O)[C@@H]2CSSC[C@@H]3NC(=O)[C@H](CO)NC(=O)CNC(=O)[C@H]([C@@H](C)O)NC(=O)[C@H](C(C)C)NC(=O)[C@@H]4CSSC[C@H](NC(=O)[C@H](CO)NC(=O)[C@H](CSSC[C@H](NC(=O)[C@H](C(C)C)NC(=O)[C@@H]5CCCN5C1=O)C(=O)NCC(=O)N[C@@H](CCC(=O)O)C(=O)N[C@@H]([C@@H](C)O)C(=O)N4)NC(=O)CNC(=O)[C@@H]1CCCN1C(=O)[C@H]([C@@H](C)O)NC(=O)[C@H](Cc1ccc(O)cc1)NC3=O)C(=O)N[C@@H](CO)C(=O)N[C@@H](Cc1c[nH]c3ccccc13)C(=O)N1CCC[C@H]1C(=O)N[C@@H](C(C)C)C(=O)N2`, the CC50 at 48 h in series [2] is over 10 µM; in series [3], 5.6 µM. The HC50 at 1 h in series [4] came out at 51.7 µM.

For `CC[C@H](C)[C@@H]1NC(=O)[C@@H]2CCCN2C(=O)[C@H](Cc2c[nH]c3ccccc23)NC(=O)[C@H](CO)NC(=O)[C@@H]2CSSC[C@@H]3NC(=O)[C@H]([C@@H](C)O)NC(=O)[C@H](CCC(=O)O)NC(=O)CNC(=O)[C@@H]4CSSC[C@H](NC(=O)CNC(=O)[C@@H]5CCCN5C(=O)[C@H]([C@@H](C)O)NC(=O)[C@H](CC(N)=O)NC(=O)[C@H](CSSC[C@H](NC1=O)C(=O)N[C@@H]([C@@H](C)O)C(=O)N[C@@H](CCCNC(=N)N)C(=O)N[C@@H](CC(N)=O)C(=O)NCC(=O)N[C@@H](CC(C)C)C(=O)N1CCC[C@H]1C(=O)N[C@@H]([C@@H](C)O)C(=O)N4)NC(=O)[C@H]([C@@H](C)O)NC(=O)CNC(=O)CNC(=O)[C@H](C(C)C)NC3=O)C(=O)N[C@@H](C(C)C)C(=O)N2` (cyclo(CGETCVGGTCNTPGCVCSWPICTRNGLPT); disulfide 1-15, 5-17, 10-22), the CC50 at 48 h is over 10 µM in series [2] and 8.4 µM in series [3]. Besides, in series [4], the HC50 at 1 h was 62.8 µM. For the same compound, the IC50 in the series on T-cell line came to 7.1 µM.
